ChEMBL document CHEMBL2093137, “WHO-TDR NTD Screening”
Converted amounts (≈) assume the structure as drawn.

How the values were obtained:
[1] = tested on: Plasmodium falciparum K1; test: WHO-TDR: Malaria; assay type: functional, organism-based, Homo sapiens; details: Erythrocyte
Procedure, shortened: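 Whole-organism screen of a 10,000-compound diverse library from Life Chemicals, filtered for drug-likeness and reactive groups, against intra-erythrocytic Plasmodium falciparum K1 strain in human red blood cells. The assay followed previously published standard procedures, with a reference drug as positive control. Antiplasmodial potency is reported as IC50.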

[2] = WHO-TDR: Cytotoxicity; assay type: toxicity, cell-based; details: human, MRC5 cells
[3] = tested on: Onchocerca ochengi; test: (§1) WHO-TDR: Onchocerciasis; assay type: functional; design: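 at 12.5 µM on microfilariae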
Procedure, shortened: (§2)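 A diverse library of 10,000 compounds from Life Chemicals, filtered for drug-likeness and reactive groups, was screened against whole microfilariae of Onchocerca ochengi or Onchocerca lienalis. These animal pathogens served as stand-ins for the human parasite. Activity is given as percent inhibition and as IC50.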

[4] = tested on: Schistosoma mansoni; test: WHO-TDR: Schistosomiasis; assay type: functional; design: concentration or dose not given beside the values
Procedure, shortened: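 A diverse library of 10,000 compounds from Life Chemicals, filtered for drug-likeness and reactive groups, was screened against whole larval and/or adult Schistosoma mansoni worms of the Puerto Rican strain. Previously published standard procedures were followed, with a reference drug as positive control. Activity is given as percent inhibition and as IC50.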

[5] = tested on: Leishmania infantum; test: WHO-TDR: Leishmaniasis; assay type: functional, organism-based, Mus musculus; details: Macrophage
Procedure, shortened: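 Whole-organism screen of a 10,000-compound diverse library from Life Chemicals, filtered for drug-likeness and reactive groups, against intracellular amastigotes of Leishmania infantum MHOM/MA(BE)/67 in murine peritoneal macrophage host cells. The assay followed previously published standard procedures, with a reference drug as positive control. Antiparasitic potency is reported as IC50.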

[6] = tested on: Onchocerca ochengi; test: as §1; assay type: functional; design: concentration or dose not given beside the values; procedure, shortened: as §2; remark: listed apart in the source
[7] = tested on: Trypanosoma cruzi; test: WHO-TDR: Chagas disease; assay type: functional, organism-based, Homo sapiens; details: MRC5
Procedure, shortened: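 Intracellular amastigotes of the Trypanosoma cruzi Tulahuen CL2 beta-galactosidase strain, grown in MRC-5SV2 human lung fibroblast host cells, were tested in a whole-organism screen. The compounds came from a 10,000-member diverse Life Chemicals library that had been filtered for drug-likeness and reactive groups. Previously published standard procedures were followed, with a reference drug as positive control, and potency is reported as IC50.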

[8] = tested on: Trypanosoma brucei brucei; test: WHO-TDR: Human African Trypanosomiasis (HAT); assay type: functional, organism-based; details: Squib-427
Procedure, shortened: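 Whole-organism screen of a 10,000-compound diverse library from Life Chemicals, filtered for drug-likeness and reactive groups, against bloodstream forms of Trypanosoma brucei Squib 427 strain. The assay followed previously published standard procedures, with reference drugs as positive controls. Antiparasitic potency is reported as IC50.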

SMILES	IC50 [1]	IC50 [2]	% Inhibition [3]	% Inhibition [4]	IC50 [5]	% Inhibition [6]	IC50 [7]	IC50 [8]
CCCN1C(=O)C(C)(C)COc2cc(NS(=O)(=O)c3c(C)c(C)cc(C)c3C)ccc21	> 13.3 µg/mL	> 13.3 µg/mL	0%	0%	> 13.3 µg/mL	100%	3.55 µg/mL (≈ 7.99 µM)	4.27 µg/mL (≈ 9.6 µM)
O=C(Nc1nc(CSCc2ccc(F)cc2)cs1)c1ccco1	> 10.5 µg/mL	> 10.5 µg/mL	0%	0%	> 10.5 µg/mL	100%	> 10.5 µg/mL	> 10.5 µg/mL
O=C(Nc1nnc(-c2ccno2)o1)c1nc2ccccc2s1	6.88 µg/mL (≈ 22 µM)	> 9.4 µg/mL	0%	0%	> 9.4 µg/mL	100%	> 9.4 µg/mL	> 9.4 µg/mL
CCN(CC)CCN(C(=O)Cc1ccc2c(c1)OCO2)c1nc2c(C)cc(C)cc2s1	4.32 µg/mL (≈ 9.83 µM)	11.2 µg/mL (≈ 25.4 µM)	0%	0%	7.4 µg/mL (≈ 16.8 µM)	0%	4.58 µg/mL (≈ 10.4 µM)	0.452 µg/mL (≈ 1.03 µM)
Cc1ccc(C)c(C(=O)Nc2ccc3c(c2)CCC(=O)N3Cc2ccccc2)c1	> 11.5 µg/mL	> 11.5 µg/mL	0%	0%	> 11.5 µg/mL	75%	> 11.5 µg/mL	0.416 µg/mL (≈ 1.08 µM)
Cc1ccc2nc(-c3ccc(NC(=O)CC4CSc5nc(C)cc(=O)n54)cc3)sc2c1 (stereo not drawn)	3.38 µg/mL (≈ 7.54 µM)	> 13.5 µg/mL	0%	0%	> 13.5 µg/mL	100%	> 13.5 µg/mL	> 13.5 µg/mL
O=S(=O)(Nc1cccc(-c2nc3ccccc3s2)c1)c1ccc(Cl)s1	> 12.2 µg/mL	> 12.2 µg/mL	0%	0%	> 12.2 µg/mL	100%	4.01 µg/mL (≈ 9.85 µM)	> 12.2 µg/mL
CCOC(=O)c1ccccc1NC(=O)CSc1ncc(-c2ccccc2)[nH]1	> 11.4 µg/mL	> 11.4 µg/mL	0%	0%	> 11.4 µg/mL	100%	> 11.4 µg/mL	> 11.4 µg/mL
O=C(Nc1nc(-c2ccncc2)cs1)C1CCCN(S(=O)(=O)c2ccc(Cl)s2)C1 (stereo not drawn)	6.68 µg/mL (≈ 14.2 µM)	> 14.1 µg/mL	0%	0%	4.55 µg/mL (≈ 9.71 µM)	50%	0.243 µg/mL (≈ 0.518 µM)	4.5 µg/mL (≈ 9.6 µM)
CC1CCN(C(C)CNC(=O)Nc2ccccc2C(F)(F)F)CC1 (stereo not drawn)	2.22 µg/mL (≈ 6.46 µM)	7.77 µg/mL (≈ 22.6 µM)	0%	0%	> 10.3 µg/mL	0%	3.39 µg/mL (≈ 9.87 µM)	0.333 µg/mL (≈ 0.971 µM)
O=C(Cn1c(=O)n(Cc2cccnc2)c(=O)c2ncccc21)c1ccc2c(c1)CCCC2	2.96 µg/mL (≈ 6.93 µM)	> 12.8 µg/mL	0%	0%	> 12.8 µg/mL	100%	3.81 µg/mL (≈ 8.93 µM)	4.14 µg/mL (≈ 9.71 µM)
O=C(NC1CCCC1)c1csc(NC(=O)c2cccs2)n1	> 9.64 µg/mL	> 9.64 µg/mL	0%	0%	> 9.64 µg/mL	100%	> 9.64 µg/mL	> 9.64 µg/mL
CN1C(=O)C(C)(C)COc2ccc(NS(=O)(=O)c3ccccc3F)cc21	> 11.4 µg/mL	> 11.4 µg/mL	0%	0%	> 11.4 µg/mL	100%	> 11.4 µg/mL	> 11.4 µg/mL
COc1cc(CSc2nc(CC(=O)NCc3ccco3)cs2)cc(OC)c1	> 12.1 µg/mL	7.55 µg/mL (≈ 18.7 µM)	0%	0%	> 12.1 µg/mL	100%	2.99 µg/mL (≈ 7.4 µM)	> 1.21 µg/mL
CC1CCCN(S(=O)(=O)c2ccc(C(=O)Nc3nnc(-c4ccno4)o3)cc2)C1 (stereo not drawn)	5.03 µg/mL (≈ 12 µM)	> 12.5 µg/mL	0%	0%	> 12.5 µg/mL	100%	> 12.5 µg/mL	> 12.5 µg/mL
CSc1nc(NC(C)C)c2cnn(CCNC(=O)COc3ccc(Cl)cc3)c2n1	> 13 µg/mL	> 13 µg/mL	0%	0%	> 13 µg/mL	100%	4.18 µg/mL (≈ 9.62 µM)	4.13 µg/mL (≈ 9.49 µM)

SMILES	IC50 [1]	IC50 [2]	% Inhibition [3]	% Inhibition [4]	IC50 [5]	% Inhibition [6]	IC50 [7]	IC50 [8]
Cc1cccc(NC(=O)Cn2cc(S(=O)(=O)c3ccc(F)cc3)c3ccccc32)n1	> 12.7 µg/mL	> 12.7 µg/mL	0%	0%	> 12.7 µg/mL	100%	4.41 µg/mL (≈ 10.4 µM)	4.11 µg/mL (≈ 9.71 µM)
CCc1cc(=O)[nH]c(-n2nc(C)cc2NC(=O)Cc2cccs2)n1	0.493 µg/mL (≈ 1.44 µM)	0.293 µg/mL (≈ 0.853 µM)	0%	0%	> 10.3 µg/mL	100%	0.276 µg/mL (≈ 0.804 µM)	0.338 µg/mL (≈ 0.983 µM)
O=C(CC1CSc2nccc(=O)n21)Nc1ccc(Cl)c(Cl)c1 (stereo not drawn)	> 10.7 µg/mL	> 10.7 µg/mL	0%	0%	> 10.7 µg/mL	100%	> 10.7 µg/mL	> 10.7 µg/mL
O=C(CS(=O)(=O)c1ccc(F)cc1)Nc1onc2c1CCC2	2.83 µg/mL (≈ 8.72 µM)	> 9.73 µg/mL	0%	0%	> 9.73 µg/mL	100%	1.71 µg/mL (≈ 5.28 µM)	3.19 µg/mL (≈ 9.83 µM)
CC1Cc2ccccc2N1C(=O)Cc1csc(SCC(=O)Nc2ccc(F)cc2)n1 (stereo not drawn)	> 13.2 µg/mL	> 13.2 µg/mL	0%	0%	> 13.2 µg/mL	100%	4.42 µg/mL (≈ 10 µM)	> 13.2 µg/mL
O=C(CN1CCC(C(=O)Nc2ccc(Oc3ccccc3)cc2)CC1)Nc1ccc(F)cc1	> 13.4 µg/mL	> 13.4 µg/mL	0%	0%	0.695 µg/mL (≈ 1.55 µM)	0%	> 13.4 µg/mL	> 13.4 µg/mL
COc1ccc2oc(-c3csc(NC(=O)c4cccc(OC)c4OC)n3)cc2c1	> 12.3 µg/mL	> 12.3 µg/mL	0%	0%	0.638 µg/mL (≈ 1.55 µM)	0%	> 12.3 µg/mL	> 12.3 µg/mL
Cc1cc(=O)[nH]c(-n2nc(C)cc2NC(=O)c2c(F)cccc2Cl)n1	3.62 µg/mL (≈ 10 µM)	0.39 µg/mL (≈ 1.08 µM)	0%	0%	5.62 µg/mL (≈ 15.5 µM)	0%	0.331 µg/mL (≈ 0.915 µM)	1.96 µg/mL (≈ 5.43 µM)
CN(C)C(CNC(=O)c1ccc(-c2ccccc2)cc1)c1ccsc1 (stereo not drawn)	8.47 µg/mL (≈ 24.2 µM)	> 10.5 µg/mL	0%	0%	> 10.5 µg/mL	0%	3.32 µg/mL (≈ 9.49 µM)	0.395 µg/mL (≈ 1.13 µM)
Cc1cc(C(=O)N(CCCN(C)C)c2nc3c(C)ccc(Cl)c3s2)no1	3.3 µg/mL (≈ 8.41 µM)	5.07 µg/mL (≈ 12.9 µM)	0%	0%	4.17 µg/mL (≈ 10.6 µM)	100%	4.14 µg/mL (≈ 10.5 µM)	0.378 µg/mL (≈ 0.962 µM)
O=C(NCCC1=CCCCC1)c1n[nH]c2ccccc12	> 8.08 µg/mL	> 8.08 µg/mL	0%	0%	> 8.08 µg/mL	100%	> 8.08 µg/mL	> 8.08 µg/mL
CN1CCc2cc(C(CNC(=O)COc3ccc(Cl)cc3Cl)N3CCCC3)ccc21 (stereo not drawn)	5.1 µg/mL (≈ 11.4 µM)	11.6 µg/mL (≈ 25.9 µM)	0%	0%	3.38 µg/mL (≈ 7.54 µM)	50%	4.36 µg/mL (≈ 9.73 µM)	0.43 µg/mL (≈ 0.959 µM)
CCN(CC)CCN(C(=O)Cc1ccc2c(c1)OCO2)c1nc2c(C)c(C)ccc2s1	8.03 µg/mL (≈ 18.3 µM)	> 14.3 µg/mL	0%	0%	> 14.3 µg/mL	0%	9.51 µg/mL (≈ 21.6 µM)	0.452 µg/mL (≈ 1.03 µM)
CC(CNC(=O)Nc1ccc(Oc2ccccc2)cc1)N1CCCCC1 (stereo not drawn)	0.754 µg/mL (≈ 2.13 µM)	> 10.6 µg/mL	75%	0%	3.43 µg/mL (≈ 9.71 µM)	100%	3.98 µg/mL (≈ 11.3 µM)	0.319 µg/mL (≈ 0.902 µM)
O=C(Nc1nc2c(s1)CCCC2C(=O)NCCC1=CCCCC1)c1ccccc1 (stereo not drawn)	2.13 µg/mL (≈ 5.19 µM)	> 12.3 µg/mL	0%	0%	> 12.3 µg/mL	100%	3.45 µg/mL (≈ 8.42 µM)	2.56 µg/mL (≈ 6.26 µM)
